From PMC10765384 (Bioorganic chemistry, 2023)

What was measured:
[1] = Cytotoxicity, CellTiter 96 assay in CEM cells; type: cell-based, human; details: human, T lymphoblast (CEM) cells
Summary of the method: (§1)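 Colorimetric non-radioactive cell proliferation read-out (CellTiter 96). CC50 is the test compound concentration that inhibited cell growth by 50%.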

[2] = Cytotoxicity, CellTiter 96 assay in Vero cells; type: cell-based, African green monkey; details: African green monkey, kidney (Vero) cells
Summary of the method: as §1

[3] = Cytotoxicity, CellTiter 96 assay in HepG2 cells; type: cell-based, human; details: human, hepatocellular carcinoma (HepG2) cells
Summary of the method: as §1

[4] = tested on: HBV DNA replication in HepAD38 cells; experiment: Anti-HBV activity, 7-day assay in HepAD38 cells; type: cell-based, hepatitis B virus; details: for EC50 / EC90: Hepatitis B virus, HePAD38, 168 h; for EC50: read-out: Anti-HBV activity EC50; for EC90: read-out: Anti-HBV activity EC90; for fold increase of anti-HBV potency compared to GLP-26: HepAD38 EC50 relative to reference GLP-26
[5] = Cytotoxicity, CellTiter 96 assay in PBM cells; type: cell-based, human; details: human, peripheral blood mononuclear (PBM) cells
Summary of the method: as §1

| SMILES | CC50 [1] [µM] | CC50 [2] [µM] | CC50 [3] [µM] | EC50 [4] [µM] | EC90 [4] [µM] | CC50 [5] [µM] | fold increase of anti-HBV potency compared to GLP-26 [4] |
| --- | --- | --- | --- | --- | --- | --- | --- |
| C#CCNC(=O)C(=O)c1c(C)c(C(=O)Nc2ccc(F)c(F)c2)n(CC)c1C [Compound 5a, N-(3,4-Difluorophenyl)-1-ethyl-3,5-dimethyl-4-(2-oxo-2-(prop-2-yn-1-ylamino)acetyl)-1H-pyrrole-2-carboxamide] | > 100 | > 100 | > 100 | 0.0071 ± 0.0062 | 0.0494 ± 0.0129 | > 100 | – |
| C#CCNC(=O)C(=O)c1c(C)c(C(=O)Nc2ccc(F)c(F)c2)n(CCC)c1C [Compound 5b, N-(3,4-Difluorophenyl)-3,5-dimethyl-4-(2-oxo-2-(prop-2-yn-1-ylamino)acetyl)-1-propyl-1H-pyrrole-2-carboxamide] | > 100 | > 100 | > 100 | 0.0091 ± 0.0037 | 0.044 ± 0.021 | > 100 | – |
| C#CCNC(=O)C(=O)c1c(C)c(C(=O)Nc2ccc(F)c(F)c2)n(CCCC)c1C [Compound 5c, 1-Butyl-N-(3,4-difluorophenyl)-3,5-dimethyl-4-(2-oxo-2-(prop-2-yn-1-ylamino)acetyl)-1H-pyrrole-2-carboxamide] | > 100 | > 100 | > 100 | 0.0874 ± 0.0037 | 0.556 ± 0.147 | > 100 | – |
| C#CCNC(=O)C(=O)c1c(C)c(C(=O)Nc2ccc(F)c(F)c2)n(CC=C)c1C [Compound 5d, 1-Allyl-N-(3,4-difluorophenyl)-3,5-dimethyl-4-(2-oxo-2-(prop-2-yn-1-ylamino)acetyl)-1H-pyrrole-2-carboxamide] | > 100 | > 100 | > 100 | 0.003 ± 0.0014 | 0.128 ± 0.15 | > 100 | – |
| C#CCNC(=O)C(=O)c1c(C)c(C(=O)Nc2ccc(F)c(F)c2)n(C2CC2)c1C [Compound 5e, 1-Cyclopropyl-N-(3,4-difluorophenyl)-3,5-dimethyl-4-(2-oxo-2-(prop-2-yn-1-ylamino)acetyl)-1H-pyrrole-2-carboxamide] | > 100 | > 100 | > 100 | 0.0075 ± 0.0078 | 0.0415 ± 0.012 | > 100 | – |
| C#CCNC(=O)C(=O)c1c(C)c(C(=O)Nc2ccc(F)c(F)c2)n(CC2CC2)c1C [Compound 5f, 1-(Cyclopropylmethyl)-N-(3,4-difluorophenyl)-3,5-dimethyl-4-(2-oxo-2-(prop-2-yn-1-ylamino)acetyl)-1H-pyrrole-2-carboxamide] | > 100 | > 100 | > 100 | 0.0522 ± 0.0271 | 0.0522 ± 0.0271 | > 100 | – |
| C#CCNC(=O)C(=O)c1c(C)c(C(=O)Nc2ccc(F)c(F)c2)n(CC#C)c1C [Compound 5g, N-(3,4-Difluorophenyl)-3,5-dimethyl-4-(2-oxo-2-(prop-2-yn-1-ylamino)acetyl)-1-(prop-2-yn-1-yl)-1H-pyrrole-2-carboxamide] | > 100 | > 100 | > 100 | 0.00088 ± 0.00043 | 0.0103 ± 0.006 | > 100 | > 5 fold |
| C#CCNC(=O)C(=O)c1c(C)c(C(=O)Nc2ccc(F)c(F)c2)n(CC#CC)c1C [Compound 5h, 1-(But-2-yn-1-yl)-N-(3,4-difluorophenyl)-3,5-dimethyl-4-(2-oxo-2-(prop-2-yn-1-ylamino)acetyl)-1H-pyrrole-2-carboxamide] | > 100 | > 100 | > 100 | 0.0452 ± 0.0201 | 0.395 ± 0.327 | > 100 | – |
| C#CCNC(=O)C(=O)c1c(C)c(C(=O)Nc2ccc(F)c(F)c2)n(CC#CCC)c1C [Compound 5i, N-(3,4-Difluorophenyl)-3,5-dimethyl-4-(2-oxo-2-(prop-2-yn-1-ylamino)acetyl)-1-(pent-2-yn-1-yl)-1H-pyrrole-2-carboxamide] | > 100 | > 100 | > 100 | 0.826 ± 0.172 | 3.69 | > 100 | – |
| C#CCNC(=O)C(=O)c1c(C)c(C(=O)Nc2ccc(F)c(F)c2)n(Cc2ccccc2)c1C [Compound 5j, 1-Benzyl-N-(3,4-difluorophenyl)-3,5-dimethyl-4-(2-oxo-2-(prop-2-yn-1-ylamino)acetyl)-1H-pyrrole-2-carboxamide] | > 100 | > 100 | > 100 | 2.52 | > 10 | > 100 | – |
| C#CC(C)(C)NC(=O)C(=O)c1c(C)c(C(=O)Nc2ccc(F)c(F)c2)n(C)c1C [Compound 9a, N-(3,4-Difluorophenyl)-1,3,5-trimethyl-4-(2-((2-methylbut-3-yn-2-yl)amino)-2-oxoacetyl)-1H-pyrrole-2-carboxamide] | 25 ± 2 | > 100 | 91 ± 12 | 0.00071 ± 0.00022 | 0.0082 ± 0.0006 | 64 ± 26 | 5–30 fold |
| C#CC(C)(CC)NC(=O)C(=O)c1c(C)c(C(=O)Nc2ccc(F)c(F)c2)n(C)c1C (stereo not shown) [Compound 9b, N-(3,4-Difluorophenyl)-1,3,5-trimethyl-4-(2-(3-methylpent-1-yn-3-ylamino)-2-oxoacetyl)-1H-pyrrole-2-carboxamide] | 10 ± 3 | 64 ± 16 | 84 ± 11 | 0.00015 ± 7e-05 | 0.0068 ± 0.0034 | 61 ± 43 | 5–30 fold |
| C#CC(CC)(CC)NC(=O)C(=O)c1c(C)c(C(=O)Nc2ccc(F)c(F)c2)n(C)c1C [Compound 9c, N-(3,4-Difluorophenyl)-4-(2-(3-ethylpent-1-yn-3-ylamino)-2-oxoacetyl)-1,3,5-trimethyl-1H-pyrrole-2-carboxamide] | 16 | 42 | 44 ± 35 | 0.0005 ± 0.0003 | 0.0046 ± 0.0023 | 26 ± 14 | 5–30 fold |
| C#CC1(NC(=O)C(=O)c2c(C)c(C(=O)Nc3ccc(F)c(F)c3)n(C)c2C)CC1 [Compound 9d, N-(3,4-Difluorophenyl)-4-(2-(1-ethynylcyclopropylamino)-2-oxoacetyl)-1,3,5-trimethyl-1H-pyrrole-2-carboxamide] | > 100 | > 100 | > 100 | 0.0008 ± 0.0007 | 0.0061 ± 0.0022 | > 100 | 5–30 fold |
| C#CC1(NC(=O)C(=O)c2c(C)c(C(=O)Nc3ccc(F)c(F)c3)n(C)c2C)CCC1 [Compound 9e, N-(3,4-Difluorophenyl)-4-(2-(1-ethynylcyclobutylamino)-2-oxoacetyl)-1,3,5-trimethyl-1H-pyrrole-2-carboxamide] | > 100 | > 100 | 98 | 0.0003 ± 0.0004 | 0.0019 ± 0.0015 | > 100 | 5–30 fold |
| C#CC1(NC(=O)C(=O)c2c(C)c(C(=O)Nc3ccc(F)c(F)c3)n(C)c2C)CCCCC1 [Compound 9f, N-(3,4-Difluorophenyl)-4-(2-(1-ethynylcyclohexylamino)-2-oxoacetyl)-1,3,5-trimethyl-1H-pyrrole-2-carboxamide] | 15 | 43 | 42 ± 23 | 0.0035 ± 0.0048 | 0.0074 ± 0.0093 | 23 ± 13 | only a moderate improvement |
| C#CCn1c(C)c(C(=O)C(=O)NC(C#C)(CC)CC)c(C)c1C(=O)Nc1ccc(F)c(F)c1 [Compound 10b, N-(3,4-difluorophenyl)-4-(2-((3-ethylpent-1-yn-3-yl)amino)-2-oxoacetyl)-3,5-dimethyl-1-(prop-2-yn-1-yl)-1H-pyrrole-2-carboxamide] | 76 ± 17 | > 100 | 72 ± 39 | 0.0079 ± 0.0016 | 0.06 ± 0.041 | 53 ± 41 | – |
